Laboratory results: ChEMBL document CHEMBL1140818, “Triazole derivatives as non-nucleoside inhibitors of HIV-1 reverse transcriptase--structure-activity relationships and crystallographic analysis” (Bioorg Med Chem Lett, 2008)

Tests used:
[1] = Selectivity index, ratio of EC50 for MT4 cells to EC50 for HIV1; format: cell-based; conditions: human; for Selectivity index: mt4; for selectivity ratio: MT4 cells, read-out: Selectivity index
Method in brief: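 Ratio of the cytotoxicity EC50 to the antiviral EC50, both from the 5-day MT-4 assay with virus-induced cell death as the antiviral read-out. Values are means of at least two independent experiments.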

[2] = test system: Human immunodeficiency virus 1; assay: Antiviral activity against HIV1 in MT4 cells; format: functional, organism-based; conditions: Human immunodeficiency virus 1, MT4
Method in brief: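 HIV-1 infectivity assay in MT-4 cells over 5 days, with virus-induced cell death as the read-out. EC50 is the mean of at least two independent experiments.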

[3] = Partition coefficient, log D of the compound; format: physicochemical; conditions: octanol/water

SMILES	Selectivity index [1]	EC50 [2]	selectivity ratio [1]	logD [3]
c1ccc(CCSc2nnc(-c3ccsc3)n2Cc2ccccc2)cc1	Not Active	> 100 µM	–	–
c1ccc(Cn2c(SCc3ccccn3)nnc2-c2ccsc2)cc1	Not Active	–	–	–
c1ccc(Cn2c(SCc3ccncc3)nnc2-c2ccsc2)cc1	–	41.5 µM	1	–
Clc1ccc(CSc2nnc(-c3ccsc3)n2Cc2ccccc2)cc1	–	51.1 µM	≤ 1	–
c1ccc(CSc2nnc(-c3cccs3)n2-c2ccccc2)cc1	Not Active	> 100 µM	–	–
c1ccc(CCn2c(SCc3ccccc3)nnc2-c2cccs2)cc1	Not Active	> 100 µM	–	–
Clc1cccc(Cl)c1CSc1nnc(-c2cccs2)n1Cc1ccccc1	–	3.45 µM	1.7	–
Clc1ccc(CSc2nnc(-c3cccs3)n2Cc2ccccc2)cc1Cl	–	2.4 µM	3.1	–
Clc1ccc(Cn2c(SCc3ccccc3)nnc2-c2cccs2)cc1	–	> 100 µM	–	–
Clc1ccc(Cn2c(SCc3ccccc3)nnc2-c2cccs2)cc1Cl	Not Active	> 100 µM	–	–
CCCCCCSc1nnc(-c2ccsc2)n1Cc1ccccc1	Not Active	> 100 µM	–	–
Cc1nnc(SCc2ccccc2)n1Cc1ccccc1	–	23.5 µM	2	–
c1ccc(CSc2nnc(-c3ccco3)n2Cc2ccccc2)cc1	–	4.6 µM	5.2	–
c1ccc(CSc2nnc(Cc3cccs3)n2Cc2ccccc2)cc1	Not Active	> 100 µM	–	–
Clc1ccccc1-c1nnc(SCc2ccccc2)n1Cc1ccccc1	–	2.85 µM	2.9	–
CSc1nnc(-c2cccs2)n1Cc1ccccc1	Not Active	> 100 µM	–	–
CCCCCCSc1nnc(-c2cccs2)n1Cc1ccccc1	Not Active	> 100 µM	–	–
N#Cc1ccc(CSc2nnc(-c3cccs3)n2Cc2ccccc2)cc1	–	23.5 µM	< 1	–
Clc1ccccc1CSc1nnc(-c2cccs2)n1Cc1ccccc1	–	0.44 µM	35.2	–
N#Cc1ccc(CSc2nnc(-c3ccsc3)n2Cc2ccccc2)cc1	Not Active	> 100 µM	–	–
Clc1cccc(CSc2nnc(-c3cccs3)n2Cc2ccccc2)c1Cl	–	0.73 µM	9.1	–
Clc1ccccc1CSc1nnc(-c2ccsc2)n1Cc1ccccc1	–	0.131 µM	62	–
Clc1ccc(CSc2nnc(-c3ccsc3)n2Cc2ccccc2)c(Cl)c1	–	3.3 µM	2.9	–
Clc1ccc(Cl)c(CSc2nnc(-c3ccsc3)n2Cc2ccccc2)c1	–	8.95 µM	1.6	–
c1ccc(CCSc2nnc(-c3cccs3)n2Cc2ccccc2)cc1	–	28.5 µM	≤ 1	–

SMILES	Selectivity index [1]	EC50 [2]	selectivity ratio [1]	logD [3]
c1ccc(Cn2c(SCc3cccnc3)nnc2-c2cccs2)cc1	–	8.3 µM	6	–
Clc1cccc(Cl)c1CSc1nnc(-c2ccsc2)n1Cc1ccccc1	Not Active	> 100 µM	–	–
c1ccc(Cn2c(SCc3ccc4ccccc4c3)nnc2-c2ccsc2)cc1	–	0.58 µM	11.1	–
Cn1c(SCc2ccccc2)nnc1-c1cccs1	Not Active	> 100 µM	–	–
c1ccc(Cn2c(SCc3ccncc3)nnc2-c2cccs2)cc1	–	4.8 µM	15	–
COc1ccc(CSc2nnc(-c3cccs3)n2Cc2ccccc2)cc1	–	3 µM	3.8	–
c1ccc(CSc2nnc(-c3cccs3)n2Cc2ccccc2)cc1	–	3.7 µM	8	3.5
Clc1cccc(CSc2nnc(-c3ccsc3)n2Cc2ccccc2)c1	–	1.6 µM	6.3	–
COc1ccc(Cn2c(SCc3ccccc3)nnc2-c2cccs2)cc1	Not Active	> 100 µM	–	–
c1ccc(Cn2c(SCc3ccccn3)nnc2-c2cccs2)cc1	–	8.3 µM	5	–
Clc1ccc(CSc2nnc(-c3cccs3)n2Cc2ccccc2)cc1	–	2 µM	5.7	–
c1ccc(CSc2nnc(-c3cc4ccccc4s3)n2Cc2ccccc2)cc1	Not Active	> 100 µM	–	–
Clc1ccc(Cl)c(CSc2nnc(-c3cccs3)n2Cc2ccccc2)c1	–	1 µM	7.9	–
c1ccc(Cn2c(SCc3ccc4ccccc4c3)nnc2-c2cccs2)cc1	–	1.7 µM	5.9	–
c1ccc(Cn2c(SCc3cccnc3)nnc2-c2ccsc2)cc1	–	23 µM	2	–
Clc1cccc(CSc2nnc(-c3cccs3)n2Cc2ccccc2)c1	–	1.7 µM	5.3	–
COc1ccc(CSc2nnc(-c3ccsc3)n2Cc2ccccc2)cc1	–	5.8 µM	1	–
Clc1ccc(CSc2nnc(-c3cccs3)n2Cc2ccccc2)c(Cl)c1	–	1.1 µM	7.7	–
CSc1nnc(-c2ccsc2)n1Cc1ccccc1	Not Active	> 100 µM	–	–
c1ccc(CSc2nnc(-c3ccsc3)n2Cc2ccccc2)cc1	–	9.2 µM	2	–
Clc1ccc(CSc2nnc(-c3ccsc3)n2Cc2ccccc2)cc1Cl	–	4.7 µM	1.2	–
c1ccc(CSc2nnc(-c3ccccc3)n2Cc2ccccc2)cc1	–	10.5 µM	1.1	–
Clc1cccc(CSc2nnc(-c3ccsc3)n2Cc2ccccc2)c1Cl	–	1.3 µM	5	–
O=C1Nc2ccc(Cl)cc2C(C#CC2CC2)(C(F)(F)F)O1 (single isomer, unassigned) [EFAVIRENZ]	–	–	> 6000	–
